Assay results from publication PMC5474427 (EBioMedicine, 2016).

Assays:
[1] = system: β-tubulin mRNA in 22Rv1 prostate tumor cells; assay: β-tubulin mRNA expression by RNA sequencing; format: cell-based; conditions: 22Rv1 cells, 48 h, 1 μM TVB-3166
MRC-5 lung fibroblasts = format: cell-based; conditions: MRC-5 fibroblasts
[2] = system: 22Rv1 prostate tumor cells; assay: Soft agar colony formation; format: cell-based
How it was run: (§1)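 Cells were plated in 0.35% agarose in IMDM with 10% FBS, 1% non-essential amino acids and 1% L-glutamine, containing a dose–response matrix of FASN inhibitor and paclitaxel. This layer sat over a 0.6% bacto-agar base in the same medium. A compound-containing liquid feeder layer was changed weekly. After 3–4 weeks, colonies were stained with 0.005% crystal violet and wells imaged.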

[3] = system: CALU6 non-small-cell lung tumor cells; assay: Soft agar colony formation; format: cell-based
How it was run: as §1

[4] = system: CALU6 NSCLC adenocarcinoma cell line xenograft; assay: CALU6 NSCLC xenograft tumor growth; format: in vivo, mice; conditions: CALU-6; TVB-3166 60 mg/kg oral once daily; paclitaxel 10 mg/kg iv every 4 days
How it was run: (§2)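 Mice with NSCLC cell-line (CALU-6, A549) or patient-derived tumors were randomized by tumor size and dosed once mean tumor size reached 150–200 mm3; ≥10 mice/group. FASN inhibitor 60 mg/kg by oral gavage once daily; paclitaxel 10 mg/kg iv every 4 days or docetaxel 8 or 6 mg/kg iv every 7 days. In combinations, FASN inhibitor was given 2 h before taxane. TGI is % tumor growth from treatment start, drug vs vehicle groups.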

xenograft tumor models = assay: Xenograft tumor models, summary statements across models; format: in vivo, mice; conditions: three NSCLC studies (CALU6, A549, CTG-0165_P + 6)
How it was run: as §2

[5] = Phase I, solid tumors; ref Dean et al., 2016; cited from earlier work
Phospho-b-Catenin (S675) = format: in vivo; conditions: A549 xenograft tumors, 2 h after final dose on day 20
How it was run: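 Xenograft tumors were harvested 2 h after the last dose, flash frozen and lysed in buffer with protease and phosphatase inhibitors. Protein was measured by BCA. Lysates from individual mice in each group were pooled so each tumor contributed equal total protein. Western blots were imaged on an infrared imager. Pools were run once, with no statistical testing.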

palmitoyl-α-tubulin = assay: Tubulin palmitoylation in NSCLC cell lines; format: cell-based; conditions: A549 cells, 20 μM for 18 h
palmitoyl-β-tubulin = assay: Tubulin palmitoylation in NSCLC cell lines; format: cell-based; conditions: A549 cells, 20 μM for 18 h

CC(=O)O[C@H]1C(=O)[C@@]2(C)[C@H]([C@H](OC(=O)c3ccccc3)[C@]3(O)C[C@H](OC(=O)[C@H](O)[C@@H](NC(=O)c4ccccc4)c4ccccc4)C(C)=C1C3(C)C)[C@]1(OC(C)=O)CO[C@@H]1C[C@@H]2O [Paclitaxel]
β-tubulin mRNA expression compared to DMSO [1]: no effect
effect on microtubule organization in non-tumor cells (MRC-5 lung fibroblasts): very little effect
soft agar colony growth ([2]; 3 nM paclitaxel): strong inhibition of colony growth
soft agar colony growth ([2]; paclitaxel 0.3 or 1.0 nM): did not affect colony size or number
soft agar colony growth ([3]; 3 nM paclitaxel): strong inhibition of colony growth
soft agar colony growth ([3]; paclitaxel 0.3 or 1.0 nM): did not affect colony size or number
TGI vs. vehicle [4]: 63%
tumor growth inhibition, single agent (xenograft tumor models): 48–63%

Cc1nnc(-c2cc(C(=O)N3CCC(c4ccc(C#N)cc4)CC3)c(C)cc2C2CCC2)[nH]1 [TVB-2640]
oral bioavailability and pharmacokinetics [5]: excellent

CC(=O)O[C@@]12CO[C@@H]1C[C@H](O)[C@@]1(C)C(=O)[C@H](O)C3=C(C)[C@@H](OC(=O)[C@H](O)[C@@H](NC(=O)OC(C)(C)C)c4ccccc4)C[C@@](O)([C@@H](OC(=O)c4ccccc4)[C@H]21)C3(C)C [Docetaxel]
inhibition of β-catenin S675 phosphorylation (Phospho-b-Catenin (S675)): 25%

CCCCCCCCCCCCCCC(Br)C(=O)O (stereo not drawn) [2-Bromo-Palmitate, 2-bromopalmitate]
decrease of palmitoyl-α-tubulin level (palmitoyl-α-tubulin): 27%
decrease of palmitoyl-β-tubulin level (palmitoyl-β-tubulin): 79%
